Measured values: ChEMBL document CHEMBL1165850, “Synthesis, biological evaluation and molecular docking of novel series of spiro [(2H,3H) quinazoline-2,1'- cyclohexan]-4(1H)-one derivatives as anti-inflammatory and analgesic agents” (Eur J Med Chem, 2010)

The compounds below were run on Rattus norvegicus (assay: Antiinflammatory activity in rat assessed as reduction in carrageenan-induced paw edema at 9 mg/kg, ip administered 1 hr before carrageenan challenge measured after 1 hr). Details: route intraperitoneal.
Type: functional
Design: unit not given here
Procedure, shortened: (§1)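 Adult rats of either sex (150–200 g), randomly grouped. Compounds were dissolved in DMSO and given i.p. at 9 mg/kg; indomethacin was given at 10 mg/kg; controls received DMSO i.p. Dosing was 1 h before 100 ul of 1% carrageenan in saline injected subplantar into the right hind paw. Paw volume was measured by planimeter before and at 1, 2, 3 and 4 h. Values are mean ± S.E., analysed by one-way ANOVA with LSD.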
With N#Cc1c(-c2ccc(F)cc2)cc(-c2ccc(N3C(=O)c4ccccc4NC34CCCCC4)cc2)[nH]c1=O the Activity was 85.4. CCC(=S)NS(=O)(=O)c1ccc(N2C(=O)c3ccccc3NC23CCCCC3)cc1 showed an Activity of 67.5. N#Cc1c(-c2ccccc2O)cc(-c2ccc(N3C(=O)c4ccccc4NC34CCCCC4)cc2)[nH]c1=O was tested, and the Activity was 49.4. COc1ccc(/C=N/NC(=O)c2ccc(N3C(=O)c4ccccc4NC34CCCCC4)cc2)cc1 showed an Activity of 72.4. CN(C)c1ccc(C2CC(c3ccc(N4C(=O)c5ccccc5NC45CCCCC5)cc3)=NN2c2ccccc2)cc1 (stereo not drawn) showed an Activity of 57.9. O=C1c2ccccc2NC2(CCCCC2)N1c1ccc(S(=O)(=O)Nc2ncccn2)cc1 gave an Activity of 60.4. O=C(NNC(=S)NC1CCCCC1)c1ccc(N2C(=O)c3ccccc3NC23CCCCC3)cc1 was tested, and the Activity was 65.1. For O=C1c2ccccc2NC2(CCCCC2)N1c1ccc(C2=NN(c3ccccc3)C(c3ccco3)C2)cc1 (stereo not drawn), the Activity was 52.2. CC(=O)c1ccc(N2C(=O)c3ccccc3NC23CCCCC3)cc1 gave an Activity of 54.6. Compound O=C(NN1C(=O)CC(=O)N(C2CCCCC2)C1=S)c1ccc(N2C(=O)c3ccccc3NC23CCCCC3)cc1 has an Activity of 61.7.

These compounds were tested on Mus musculus (assay: Analgesic activity in mouse assessed as reaction time administered 1 hr before test measured after 2 hrs by hot plate test). Details: not given.
Type: functional
Procedure, shortened: (§2)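 Hot-plate test in adult mice (20–25 g), plate at 52 °C (±0.1 °C). Vehicle, compounds or tramadol (20 mg/Kg b wt) were given 60 min before testing. Latency to lick a hind paw or jump was recorded before dosing and at 1 and 2 h after. Values are mean ± S.E. of six animals per group, with Dunnett's test against control.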
Compound N#Cc1c(-c2ccc(F)cc2)cc(-c2ccc(N3C(=O)c4ccccc4NC34CCCCC4)cc2)[nH]c1=O has a Time of 13.5 s. CCC(=S)NS(=O)(=O)c1ccc(N2C(=O)c3ccccc3NC23CCCCC3)cc1 showed a Time of 19.1 s. For N#Cc1c(-c2ccccc2O)cc(-c2ccc(N3C(=O)c4ccccc4NC34CCCCC4)cc2)[nH]c1=O, the Time was 19.4 s. COc1ccc(/C=N/NC(=O)c2ccc(N3C(=O)c4ccccc4NC34CCCCC4)cc2)cc1 was tested, and the Time was 16.9 s. In the case of CN(C)c1ccc(C2CC(c3ccc(N4C(=O)c5ccccc5NC45CCCCC5)cc3)=NN2c2ccccc2)cc1 (stereo not drawn), the Time is reported as 20.5 s. O=C1c2ccccc2NC2(CCCCC2)N1c1ccc(S(=O)(=O)Nc2ncccn2)cc1 showed a Time of 21.6 s. O=C(NNC(=S)NC1CCCCC1)c1ccc(N2C(=O)c3ccccc3NC23CCCCC3)cc1 gave a Time of 17.2 s. O=C1c2ccccc2NC2(CCCCC2)N1c1ccc(C2=NN(c3ccccc3)C(c3ccco3)C2)cc1 (stereo not drawn) was tested, and the Time was 10.9 s. With CC(=O)c1ccc(N2C(=O)c3ccccc3NC23CCCCC3)cc1 the Time was 17 s. O=C(NN1C(=O)CC(=O)N(C2CCCCC2)C1=S)c1ccc(N2C(=O)c3ccccc3NC23CCCCC3)cc1 showed a Time of 17.1 s.

The compounds below were run on Mus musculus (assay: Analgesic activity in mouse assessed as reaction time administered 1 hr before test measured after 1 hr by hot plate test). Details: not given.
Type: functional
Procedure, shortened: as §2
N#Cc1c(-c2ccc(F)cc2)cc(-c2ccc(N3C(=O)c4ccccc4NC34CCCCC4)cc2)[nH]c1=O gave a Time of 11.8 s. CCC(=S)NS(=O)(=O)c1ccc(N2C(=O)c3ccccc3NC23CCCCC3)cc1 was tested, and the Time was 11 s. Compound N#Cc1c(-c2ccccc2O)cc(-c2ccc(N3C(=O)c4ccccc4NC34CCCCC4)cc2)[nH]c1=O has a Time of 24.9 s. COc1ccc(/C=N/NC(=O)c2ccc(N3C(=O)c4ccccc4NC34CCCCC4)cc2)cc1 was tested, and the Time was 13.3 s. For CN(C)c1ccc(C2CC(c3ccc(N4C(=O)c5ccccc5NC45CCCCC5)cc3)=NN2c2ccccc2)cc1 (stereo not drawn), the Time was 15 s. Compound O=C1c2ccccc2NC2(CCCCC2)N1c1ccc(S(=O)(=O)Nc2ncccn2)cc1 has a Time of 19.8 s. Work on O=C(NNC(=S)NC1CCCCC1)c1ccc(N2C(=O)c3ccccc3NC23CCCCC3)cc1 yielded a Time of 9.3 s. With O=C1c2ccccc2NC2(CCCCC2)N1c1ccc(C2=NN(c3ccccc3)C(c3ccco3)C2)cc1 (stereo not drawn) the Time was 9.2 s. With CC(=O)c1ccc(N2C(=O)c3ccccc3NC23CCCCC3)cc1 the Time was 9.1 s. For O=C(NN1C(=O)CC(=O)N(C2CCCCC2)C1=S)c1ccc(N2C(=O)c3ccccc3NC23CCCCC3)cc1, the Time was 9.4 s.

These compounds were tested on Rattus norvegicus (assay: Antiinflammatory activity in rat assessed as reduction in carrageenan-induced paw edema at 9 mg/kg, ip administered 1 hr before carrageenan challenge measured after 3 hrs). Details: route intraperitoneal.
Type: functional
Design: unit not given here
Procedure, shortened: as §1
For N#Cc1c(-c2ccc(F)cc2)cc(-c2ccc(N3C(=O)c4ccccc4NC34CCCCC4)cc2)[nH]c1=O, the Activity was 88. For CCC(=S)NS(=O)(=O)c1ccc(N2C(=O)c3ccccc3NC23CCCCC3)cc1, the Activity was 88.6. N#Cc1c(-c2ccccc2O)cc(-c2ccc(N3C(=O)c4ccccc4NC34CCCCC4)cc2)[nH]c1=O was tested, and the Activity was 76.4. COc1ccc(/C=N/NC(=O)c2ccc(N3C(=O)c4ccccc4NC34CCCCC4)cc2)cc1 gave an Activity of 88.7. Compound CN(C)c1ccc(C2CC(c3ccc(N4C(=O)c5ccccc5NC45CCCCC5)cc3)=NN2c2ccccc2)cc1 (stereo not drawn) has an Activity of 66.4. O=C1c2ccccc2NC2(CCCCC2)N1c1ccc(S(=O)(=O)Nc2ncccn2)cc1 was tested, and the Activity was 80.1. For O=C(NNC(=S)NC1CCCCC1)c1ccc(N2C(=O)c3ccccc3NC23CCCCC3)cc1, the Activity was 83.9. In the case of O=C1c2ccccc2NC2(CCCCC2)N1c1ccc(C2=NN(c3ccccc3)C(c3ccco3)C2)cc1 (stereo not drawn), the Activity is reported as 82.5. For CC(=O)c1ccc(N2C(=O)c3ccccc3NC23CCCCC3)cc1, the Activity was 81.5. With O=C(NN1C(=O)CC(=O)N(C2CCCCC2)C1=S)c1ccc(N2C(=O)c3ccccc3NC23CCCCC3)cc1 the Activity was 85.1.

What follows are compounds tested on Rattus norvegicus (assay: Gastrointestinal toxicity in Wistar rat assessed as ulcerogenic effect at 9 mg/kg, po after 7 hrs). Details: in vivo.
Type: organism-based
Design: dose 9 mg/kg, route oral
Procedure, shortened: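 Male Wistar rats, 150–175 g, groups of 5, fasted 48 h, then given 9 mg/kg orally as an aqueous suspension (10 mL/kg). Killed 7 h later. Stomachs were opened along the greater curvature and inspected for irritation, scored as number of ulcers, ulcer severity and number of rats with ulcers per 5. Ethanol control, indomethacin reference. Reported as mean ± S.E.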
N#Cc1c(-c2ccccc2O)cc(-c2ccc(N3C(=O)c4ccccc4NC34CCCCC4)cc2)[nH]c1=O showed a UI of 0. CN(C)c1ccc(C2CC(c3ccc(N4C(=O)c5ccccc5NC45CCCCC5)cc3)=NN2c2ccccc2)cc1 (stereo not drawn) was tested, and the UI was 10.4. In the case of O=C1c2ccccc2NC2(CCCCC2)N1c1ccc(S(=O)(=O)Nc2ncccn2)cc1, the UI is reported as 0.6.

What follows are compounds tested on Rattus norvegicus (assay: Antiinflammatory activity in rat assessed as reduction in carrageenan-induced paw edema at 9 mg/kg, ip administered 1 hr before carrageenan challenge measured after 2 hrs). Details: route intraperitoneal.
Type: functional
Design: unit not given here
Procedure, shortened: as §1
N#Cc1c(-c2ccc(F)cc2)cc(-c2ccc(N3C(=O)c4ccccc4NC34CCCCC4)cc2)[nH]c1=O was tested, and the Activity was 74.6. CCC(=S)NS(=O)(=O)c1ccc(N2C(=O)c3ccccc3NC23CCCCC3)cc1 showed an Activity of 83.4. N#Cc1c(-c2ccccc2O)cc(-c2ccc(N3C(=O)c4ccccc4NC34CCCCC4)cc2)[nH]c1=O gave an Activity of 71.8. COc1ccc(/C=N/NC(=O)c2ccc(N3C(=O)c4ccccc4NC34CCCCC4)cc2)cc1 showed an Activity of 88. Compound CN(C)c1ccc(C2CC(c3ccc(N4C(=O)c5ccccc5NC45CCCCC5)cc3)=NN2c2ccccc2)cc1 (stereo not drawn) has an Activity of 65.4. O=C1c2ccccc2NC2(CCCCC2)N1c1ccc(S(=O)(=O)Nc2ncccn2)cc1 showed an Activity of 74.1. Work on O=C(NNC(=S)NC1CCCCC1)c1ccc(N2C(=O)c3ccccc3NC23CCCCC3)cc1 yielded an Activity of 82.1. O=C1c2ccccc2NC2(CCCCC2)N1c1ccc(C2=NN(c3ccccc3)C(c3ccco3)C2)cc1 (stereo not drawn) was tested, and the Activity was 79.1. CC(=O)c1ccc(N2C(=O)c3ccccc3NC23CCCCC3)cc1 was tested, and the Activity was 80.9. O=C(NN1C(=O)CC(=O)N(C2CCCCC2)C1=S)c1ccc(N2C(=O)c3ccccc3NC23CCCCC3)cc1 showed an Activity of 79.3.
